Sampled rows, rich in hits. Any-hit rate of the full collection: about 4.1%.
FLuc inhib CS: inhibits firefly luciferase, flagging false hits in luciferase inhibition screens; P08659; inhibition, % at 10 µM; AID 1006; hit rate 1.5% among 200,000; ATPLite firefly luciferase biochemical luminescence, 10 min;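 active = inhibition above about 50% when tested at 10 µM, limit read from the data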
Target sequence (P08659 whole entry, looked up): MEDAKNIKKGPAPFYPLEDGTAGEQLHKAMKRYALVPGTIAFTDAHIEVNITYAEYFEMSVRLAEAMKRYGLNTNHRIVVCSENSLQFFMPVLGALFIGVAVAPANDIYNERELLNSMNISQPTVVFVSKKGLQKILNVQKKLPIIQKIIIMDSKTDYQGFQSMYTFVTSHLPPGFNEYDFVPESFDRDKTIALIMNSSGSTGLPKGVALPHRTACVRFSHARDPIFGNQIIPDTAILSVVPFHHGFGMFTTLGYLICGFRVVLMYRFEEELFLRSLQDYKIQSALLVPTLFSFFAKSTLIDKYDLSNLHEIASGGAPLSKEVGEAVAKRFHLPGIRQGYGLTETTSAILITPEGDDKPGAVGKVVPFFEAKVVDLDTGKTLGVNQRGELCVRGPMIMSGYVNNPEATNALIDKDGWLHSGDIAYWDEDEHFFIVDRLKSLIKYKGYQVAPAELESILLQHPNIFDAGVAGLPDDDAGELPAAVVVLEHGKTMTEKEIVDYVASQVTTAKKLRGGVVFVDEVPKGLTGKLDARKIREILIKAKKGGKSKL
STAT1 act: STAT1 signaling activation; NIH 3T3 STAT1-luciferase reporter, IFN-gamma, luminescence; 100% = IFN-gamma alone, no compound; activation (% of control), % at 5.5 µM; hit rate 2.6% among 200,000; AID 932;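 active = activation above the screen-wide mean activation plus 3 SD, cut at about 130% in these data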;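 note: raw ratio to IFN-gamma control signal so 100% means no change and 0% no light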
FLuc stim CS: firefly luciferase counter-screen for stimulation assays; P08659; ATPlite luciferase biochemical, luminescence, 10 min; 0 = ATP-free wells, 1 = DMSO control; activation factor at 10 µM; 200,000 tested, under 10 active;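 active = luciferase activation factor, scaled between plate controls, of at least 2 with compound at 10 µM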
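System: cell-free luciferase reagent; medium: PBS as buffer for the ATP substrate; doses: test compounds dosed from 2 mM stocks in 100% DMSO; incubation: 10 min, room temperature; measured by: luminescence from luciferase reaction; read-out: luciferase activation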
NF-kB neuron act: compounds increasing NF-kB expression in human neuronal cells; fold change at 12.5 µM; hit rate 1.6% among 190,000; NF-kB reporter expression; active compounds read high; in the data active = fold change above about 3.3
APP 5'UTR act: APP 5'UTR luciferase reporter activation; SH-SY5Y APP 5'UTR luciferase reporter, luminescence; zero percent = DMSO vehicle wells; activation, % at 2 µM; hit rate 1% among 190,000; AID 1276;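 active = activation above a set limit, based on mean plus 3 SD of controls, cut at about 140% in these data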
The depositor's hits bear a star.

Results for Cc1ccc(NC(=O)c2ccc(OC(=O)c3cc4ccccc4o3)cc2)cc1 ?
FLuc inhib CS: -2; STAT1 act: 134*; FLuc stim CS: 1; NF-kB neuron act: 1.9; APP 5'UTR act: 38

Results for NS(=O)(=O)c1ccc2nc(NC(=O)c3ccc(Br)o3)sc2c1 ?
FLuc inhib CS: 31; STAT1 act: 129*; FLuc stim CS: 0.7; NF-kB neuron act: 1.8; APP 5'UTR act: 1

How did O=C(O)C(=O)/C(=C\c1ccc(Cl)cc1)c1ccc2ccccc2n1 do in these assays?
FLuc inhib CS: -2; STAT1 act: 130*; FLuc stim CS: 1; NF-kB neuron act: 1.1; APP 5'UTR act: 86

What do the screens show for `Cc1ccc2c(c1)C(c1ccncc1)=NNC(c1ccc(C(C)C)cc1)=N2`?
FLuc inhib CS: -2; STAT1 act: 103; FLuc stim CS: 1; NF-kB neuron act: 1.1; APP 5'UTR act: 12

What do the screens show for `O=C(NCc1ccco1)c1ccc(Cn2cc([N+](=O)[O-])cn2)o1`?
FLuc inhib CS: -8; STAT1 act: 95; FLuc stim CS: 1.1; NF-kB neuron act: 1; APP 5'UTR act: 15

What do the screens show for `COc1cc(NC(=O)c2cc3nc(C)cc(C)n3n2)c(OC)cc1Cl`?
FLuc inhib CS: 10; STAT1 act: 132*; FLuc stim CS: 0.9; NF-kB neuron act: 1.5; APP 5'UTR act: 60

How did CCCOC(=O)CC1C(=O)NCCN1C(=O)OC(C)(C)C (stereo not drawn) do in these assays?
FLuc inhib CS: -6; STAT1 act: 108; FLuc stim CS: 1.1; NF-kB neuron act: 1.2; APP 5'UTR act: 27

How did CCCCNc1ncnc2c1cnn2-c1ccccc1 do in these assays?
FLuc inhib CS: 35; STAT1 act: 134*; FLuc stim CS: 0.7; NF-kB neuron act: 5.7*; APP 5'UTR act: 102

Results for C/C(=N\OC(=O)c1ccccc1F)c1nccs1 ?
FLuc inhib CS: 85*; STAT1 act: 94; FLuc stim CS: 0.2; NF-kB neuron act: 1.1; APP 5'UTR act: -18

What do the screens show for `Fc1ccc(-n2nnc(-c3nccs3)n2)cc1`?
FLuc inhib CS: 76*; STAT1 act: 107; FLuc stim CS: 0.2; NF-kB neuron act: 4.7*; APP 5'UTR act: 148*

Results for COc1cc(/C=N/Nc2nc(Nc3ccccc3)nc(N3CCCCC3)n2)ccc1OCC(=O)O ?
FLuc inhib CS: 51*; STAT1 act: 103; FLuc stim CS: 0.5; NF-kB neuron act: 1.4; APP 5'UTR act: 16

Results for CCOc1ccc(C(=O)COC(=O)CC)cc1 ?
FLuc inhib CS: 56*; STAT1 act: 104; FLuc stim CS: 0.4; NF-kB neuron act: 1.2; APP 5'UTR act: 11

How did COc1ccc(/C=C2\C(=O)N(c3c(Cl)cc(Cl)cc3Cl)N=C2NC(=O)c2cccc([N+](=O)[O-])c2)cc1 do in these assays?
FLuc inhib CS: -3; STAT1 act: 108; FLuc stim CS: 1; NF-kB neuron act: 0.94; APP 5'UTR act: 12

Results for Cc1ccc(CN=c2c([N+](=O)[O-])nn(-c3ccc(Cl)cc3)n2O)cc1 ?
FLuc inhib CS: 4; STAT1 act: 140*; FLuc stim CS: 1; NF-kB neuron act: 1.2; APP 5'UTR act: 11

How did O=Cc1ccc(OCc2cccc(C(F)(F)F)c2)cc1O do in these assays?
FLuc inhib CS: -2; STAT1 act: 100; FLuc stim CS: 1; NF-kB neuron act: 1.2; APP 5'UTR act: 6

How did Cn1c2ccccc2c2cc(C(=O)NNC(=O)CCl)sc21 do in these assays?
FLuc inhib CS: -8; STAT1 act: 133*; FLuc stim CS: 1.1; NF-kB neuron act: 2; APP 5'UTR act: 7

Results for C=CCOc1ccc(C=Nc2ccc(C)c(Cl)c2)c(O)c1 ?
FLuc inhib CS: 1; STAT1 act: 104; FLuc stim CS: 1; NF-kB neuron act: 1.1; APP 5'UTR act: -7

Results for COc1cc(-c2nnn(CC(=O)N3CCOCC3)n2)cc(OC)c1OC ?
FLuc inhib CS: -6; STAT1 act: 100; FLuc stim CS: 1.1; NF-kB neuron act: 1.1; APP 5'UTR act: 1

How did CC(C)(C)C(=O)NC(=S)Nc1ccccn1 do in these assays?
FLuc inhib CS: 0; STAT1 act: 103; FLuc stim CS: 1; NF-kB neuron act: 1.1; APP 5'UTR act: 0

What do the screens show for `N#C/C(=C\c1cc([N+](=O)[O-])c(N2CCOCC2)cc1N1CCOCC1)c1nc2ccccc2[nH]1`?
FLuc inhib CS: -5; STAT1 act: 107; FLuc stim CS: 1; NF-kB neuron act: 0.46; APP 5'UTR act: -4

Results for CC1CCc2nc(NC(=O)C3CC3)sc2C1 (stereo not drawn) ?
FLuc inhib CS: 15; STAT1 act: 120; FLuc stim CS: 0.8; NF-kB neuron act: 1.9; APP 5'UTR act: 21
